High-throughput results from PubChem BioAssay.
Only some compounds are listed: those with a hit (about 1.6% of all), similar ones and a draw of the others.
PKD1 kinase inh: blocks activity of human protein kinase D1; Q15139; PKD1 kinase fluorescence polarization assay; inhibition, % (test concentration not listed); 200,000 tested, 0.056% active; in the data active means inhibition above about 50%
ABCG2 inh: blocks JC-1 efflux by human ABCG2 transporter. Q9UNQ0. IgMXP3 cells, flow cytometry. 190,000 tested, 0.1% active. inhibition, % at 6.6 µM;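 active means inhibition above 80%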;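 further: 0% = DMSO and 100% = nicardipine control wells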
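Assay system – ABCG2 IgMXP3 and barcoded ABCB1 CCRF-Adr cell mix · Input – 3 million cells/mL in well · Reagent – JC-1 fluorescent substrate · Compound – single test compound dose, 6.6 µM final · Timing – 10 min exposure at 25 °C with rotation, no wash · Detection – flow cytometry of retained JC-1 fluorescence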
PHOSPHO1 inh: inhibitors of human PHOSPHO1 phosphatase; recombinant PHOSPHO1, absorbance phosphatase assay; AID 1565; Q8TCT1; 290,000 tested, 1.1% active; inhibition, % at 13.3 µM; in the data active means inhibition above about 60%
Target sequence (Q8TCT1 whole entry, looked up): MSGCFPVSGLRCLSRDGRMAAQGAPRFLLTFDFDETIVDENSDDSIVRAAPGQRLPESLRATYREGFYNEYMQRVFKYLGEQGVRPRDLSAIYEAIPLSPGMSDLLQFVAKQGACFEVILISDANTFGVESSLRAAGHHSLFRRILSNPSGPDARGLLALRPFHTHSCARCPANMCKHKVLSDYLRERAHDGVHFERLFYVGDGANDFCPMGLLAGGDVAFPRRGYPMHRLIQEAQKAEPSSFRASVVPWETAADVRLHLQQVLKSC
HSV augment: HSV replication enhancement; HSV replication augmentation in cells, fold increase; maximum fold increase; 220,000 tested, 0.005% active; AID 1956; in the data active means maximum fold increase above about 1.5; tested in PC3 cells
NCF1 inh: p47phox (human) inhibition | 220,000 tested, 0.53% active | P14598 | p47phox/p22phox peptide binding, fluorescence polarization, 2 h | inhibition, % at 24.7 µM;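 active means inhibition above about 30%, limit read from the data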;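 further: 0% = p47phox with labelled peptide and 100% = labelled peptide alone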
ABCB1 inh: blocks JC-1 efflux by human ABCB1 transporter | inhibition, % at 6.6 µM | CCRF-Adr cells, flow cytometry | AID 1326 | 190,000 tested, 0.067% active; in the data active means inhibition above about 40%;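 further: 0% = vehicle and 100% = reference inhibitor; higher value means more JC-1 retained so stronger ABCB1 efflux block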
An asterisk follows results filed as active; i = inactive; . = no result given; + = active, no number.

SMILES	PKD1 kinase inh	ABCG2 inh	PHOSPHO1 inh	HSV augment	NCF1 inh	ABCB1 inh
COc1cc(NS(=O)(=O)c2ccc(NC(=O)CSC3=NCCS3)cc2)nc(OC)n1	6.7	3.1	76.4*	.	-15.4	-0.3
C=CCn1c(SCc2nc3ccccc3[nH]2)nnc1-c1ccccn1	-3.9	1.5	34.6	i	-10.1	0.5
Cc1cc(C)c(OCC(=O)Nc2ccccc2N2CCOCC2)c(C)c1	4.6	4.6	-9.6	i	41.4*	1.2
COc1ccc(S(=O)(=O)N2CCOCC2)cc1NC(=O)COc1cccnc1[N+](=O)[O-]	4.9	7.3	-99.9	i	-7.5	0.5
CC(C)C(=O)Nc1sc2c(c1-c1nc3ccccc3[nH]1)CCCC2	-8.8	2.9	103.6*	i	-56.6	0.2
COc1cc(C)ccc1OCCOCCOc1ccc([N+](=O)[O-])cc1	-5.2	2.3	-37.8	i	3.5	0.4
COc1ccc(-c2cnnc(N/N=C/c3ccc(O)cc3)n2)cc1	4.3	10.6	42.1	i	-62.4	0.4
C=CCN1C=CC(=CC=C(C#N)C#N)C=C1	.	.	28.3	.	-1.6	.
O=C(CSc1nc2ccccc2n1CCc1ccccc1)NC1CCS(=O)(=O)C1 (stereo not drawn)	-5.3	0.6	97.4*	i	-5.3	0.0
C=CCSC1=C(C#N)C(c2ccccc2OCC)C(C#N)C(=O)N1 (stereo not drawn)	4.4	8.4	88.7*	i	-15.3	-0.2
O=C(CSc1nnc(-c2ccncc2)n1-c1ccccc1)N1CCN(c2ccc(Cl)cc2)CC1	-2.6	6.0	93.2*	.	-8.8	1.6
CCO[C@@H]1OC(C(=O)NCc2nc3ccccc3[nH]2)=C[C@H](C)[C@H]1CCCO	-0.1	0.8	39.7	i	44.9*	0.1
O=C(O)c1ccc2ncc(NC(=O)c3ccc(F)cc3)c(=O)n2c1	.	.	-0.8	i	-7.3	.
C=CCc1c(C)[nH]c(=S)c(C#N)c1C	-12.3	1.4	82.7*	i	11.5	-0.1
CCOc1ccc(NC(=O)Cn2cncc2-c2ccc([N+](=O)[O-])cc2)cc1	-3.6	22.8	-11.1	i	44.8*	0.2
O=C(CCC(=O)OCC(=O)c1ccc(Br)cc1)Nc1ccc(Br)c2cccnc12	-6.4	0.3	10.1	i	-2.2	0.0
CCOC(=O)c1c(NC(=O)c2ccccc2N(C)S(=O)(=O)c2ccccc2)sc2c1CCCC2	1.9	13.7	-11.4	i	4.6	2.9
CC(C)Cn1c(-c2ccco2)csc1=Nc1cccnc1	1.7	0.2	46.6	i	-41.2	0.0
CC(NC(=O)COC(=O)c1cc([N+](=O)[O-])ccc1N1CCOCC1)c1ccccc1 (stereo not drawn)	.	.	61.0*	.	.	.
CC(=O)Nc1cc(-c2ccccc2)ccc1O	-2.0	6.0	89.5*	i	-4.5	1.1
COc1ccccc1Nc1nc(-c2sc(NC(=O)c3ccccc3)nc2C)cs1	3.8	-0.6	50.0	i	-4.8	-0.4
CC(=O)Nc1ccc(Sc2ncccc2C(=O)Nc2ccc(F)cc2)cn1	4.1	3.0	62.0*	i	-1.9	0.8
Cc1cccc(-n2ncc(C#N)c2N)c1	2.9	1.4	-1.4	i	172.4*	0.4
Cc1cccc(N2CCN(Cc3nc(CC4CC4)no3)CC2)n1	-8.0	0.7	60.1*	i	-7.1	0.3
COc1ccccc1CCN=C(N)NS(=O)(=O)c1ccccc1F	.	.	65.8*	.	.	.
SMILES	PKD1 kinase inh	ABCG2 inh	PHOSPHO1 inh	HSV augment	NCF1 inh	ABCB1 inh
CCSCCOC(=O)C1=C(C)NC2=C(C(=O)CCC2)C1c1coc2ccccc2c1=O (stereo not drawn)	-0.8	9.3	63.2*	i	-5.6	2.5
COc1ccc(C(=O)N2CC3(CC(c4cccc([N+](=O)[O-])c4)=NO3)C[C@H]2C(=O)NCC(N)=O)cc1 (stereo partly drawn)	-12.6	2.3	28.4	i	-1.3	0.4
CN(CCn1ccnc1)Cc1cn(-c2ccccc2)nc1-c1ccc2c(c1)OCO2	-1.4	15.2	60.1*	i	-31.2	1.8
CC(=O)Nc1ccc(S(=O)(=O)Nc2nc3ccccc3nc2Sc2nncn2C)cc1	-0.3	1.4	54.3	i	-6.9	0.9
Cc1cc(/C=C(\C#N)C(=O)O)c(C)n1CCC(C)C	.	.	39.6	i	-14.6	.
O=C(CCNC(=O)C1CCN(S(=O)(=O)c2ccc(F)cc2)CC1)NCCc1ccc(Cl)cc1	.	.	63.6*	.	.	.
Cn1c(O)c(N=NC(=O)CNC(=O)c2cccnc2)c2ccccc21	.	.	35.5	.	.	.
Cn1cc(CNCc2cn(C)nc2-c2ccc(C3CCCCC3)cc2)cn1	-1.2	4.3	32.3	i	-8.4	5.1
Cc1nnc(SCC(=O)Nc2ccc(N3CCOCC3)cc2)o1	1.1	0.2	63.2*	i	-6.3	0.0
